Assay results published in ChEMBL document CHEMBL1944515 (J Med Chem, 2012).
pIC50: −log10 of the molar value. Calls of active or inactive are those of the source. The rule behind the calls is not given here.

Experiments:
[1] = tested on: HeLa; assay: Induction of ROS production in human HeLa cells at 50 to 100 nM after 24 to 48 hrs by H2-DCFDA staining-based flow cytometry; assay type: functional, cell-based
Procedure, shortened: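 HeLa cells were exposed for 24 or 48 h, then stained with hydroethidine or H2-DCFDA for ROS and read by flow cytometry. DMSO ≤0.25%. Mean ± SEM of three independent experiments.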

[2] = Cytotoxicity against human A549-T12 cells after 72 hrs by MTT assay; assay type: functional, cell-based; settings: A549, 72 h
Procedure, shortened: (§1)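 Cells seeded at 8 × 10^3 per well and left 18 h at 37 °C, 5% CO2, then given fresh medium with compound at a range of concentrations for 72 h; DMSO at most 0.25% final. Viability read by MTT relative to 0.25% DMSO-treated cells. […] LoVoDoxo kept in Ham's F12 with 0.1 μg/mL doxorubicin; A549-T12 kept in DMEM with 12 nM paclitaxel.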

[3] = species: Bos taurus; assay: Displacement of [3H]colchicine from bovine tubulin at 5 uM by DEAE-cellulose filter method
Procedure, shortened: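 Inhibition of [3H]colchicine binding was measured in mixtures of 1 μM tubulin, 5 μM [3H]colchicine and 5 μM test compound. Results are percent inhibition of binding.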

[4] = tested on: HT-29; assay: Anticancer activity against human HT-29 cells xenografted in BALB/c nude mouse assessed as tumor growth inhibition at 100 mg/kg, ip administered on days 0,2 and 4 relative to vehicle treated control; assay type: functional; settings: HT-29, ip, route intraperitoneal, read-out: TGI
Procedure, shortened: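 HT-29 cells in log phase, suspended at 1 × 10^7 cells/mL in serum-free RPMI 1640, were inoculated (0.2 mL) into dorsal hypodermis of nude mice. At ~300 mm3, 18 mice were randomised to vehicle or two treatment groups (six per group). Dosing was 100 mg/kg ip in DMSO (0.01 mL/g) on days 0, 2 and 4. Caliper tumour volume V = LW²/2 and body weight were tracked versus vehicle.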

[5] = tested on: LoVo; assay: Cytotoxicity against human LoVo cells after 72 hrs by MTT assay; assay type: functional, cell-based; procedure, shortened: as §1

CCOc1ccc(-c2nnnn2-c2cc(OC)c(OC)c(OC)c2)cc1
Activity [1]: Active
pIC50 [2]: 8.09
inhibition [3]: 78%
inhibition in vivo at 100 mg/kg [4]: 66%
pIC50 [5]: 8.96
